Experimental data as given in ChEMBL document CHEMBL2086239, “Synthesis and biological evaluation of combretastatin-amidobenzothiazole conjugates as potential anticancer agents” (Eur J Med Chem, 2012).
Calls of active or inactive are those of the source. The calls are words filed in the database; no cut-off is given here.

Tests used:
Type in all cases: functional
OVCAR-8 = assay: Growth inhibition of human OVCAR8 cells after 48 hrs by SRB assay; conditions: OVCAR-8, 48 h
Summary of the method: (§1)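 NCI 60-cell-line screen: after preliminary screening, tested at five dose concentrations on 59 human tumour lines covering leukemia, lung, colon, CNS, melanoma, ovarian, renal, prostate and breast.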

A498 = assay: Growth inhibition of human A498 cells after 48 hrs by SRB assay; conditions: A498, 48 h; summary of the method: as §1
NCI-H460 = assay: Growth inhibition of human NCI-H460 cells after 48 hrs by SRB assay; conditions: NCI-H460, 48 h; summary of the method: as §1
HT-29 = assay: Growth inhibition of human HT-29 cells after 48 hrs by SRB assay; summary of the method: as §1
CCRF-CEM = assay: Growth inhibition of human CCRF-CEM cells after 48 hrs by SRB assay; summary of the method: as §1
786-0 = assay: Growth inhibition of human 786-0 cells after 48 hrs by SRB assay; summary of the method: as §1
COLO 205 = assay: Cytotoxicity against human COLO205 cells after 48 hrs assessed as inhibition of cell growth at 10 uM after 48 hrs by SRB assay relative to control; conditions: COLO 205, 48 h, read-out: GI
Summary of the method: (§2)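 SRB protein assay in DMEM with 10% FBS at 37 °C, 5% CO2, 100% relative humidity. Cells seeded in 96-well plates, incubated 24 h, then exposed to drug at 10 µM for 48 h and processed per standard protocol. Absorbance read at 560 nm; growth percentage calculated for test wells relative to control wells.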

SK-OV-3 = assay: Growth inhibition of human SKOV3 cells after 48 hrs by SRB assay; conditions: SK-OV-3, 48 h
Summary of the method: (§3)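 NCI 60-cell-line panel, five-dose testing after preliminary screen; sulforhodamine B protein assay in DMEM with 10% FBS, 37 °C, 5% CO2, 100% humidity. Cells seeded and incubated 24 h before compound addition, then exposed 48 h. Absorbance read at 560 nm; growth percentage relative to control wells; GI50 taken as concentration giving 50% growth inhibition.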

SF-295 = assay: Growth inhibition of human SF295 cells after 48 hrs by SRB assay; conditions: SF-295, 48 h; summary of the method: as §3
MCF7 [1] = assay: Cell cycle arrest in human MCF7 cells assessed as accumulation at G1 phase at 4 uM after 24 hrs by FACS analysis (reference value: 58.33%)
A549 = assay: Growth inhibition of human A549 cells after 48 hrs by SRB assay; conditions: A549, 48 h; summary of the method: as §1
MDA-MB-468 = assay: Growth inhibition of human MDA-MB-468 cells after 48 hrs by SRB assay; conditions: MDA-MB-468, 48 h; summary of the method: as §1
NCI-H23 = assay: Growth inhibition of human NCI-H23 cells after 48 hrs by SRB assay; conditions: NCI-H23, 48 h; summary of the method: as §1
SK-MEL-5 = assay: Growth inhibition of human SK-MEL-5 cells after 48 hrs by SRB assay; conditions: SK-MEL-5, 48 h; summary of the method: as §3
MCF7 [2] = assay: Cell cycle arrest in human MCF7 cells assessed as accumulation at S phase at 4 uM after 24 hrs by FACS analysis (reference value: 6.79%)
NCI-H322M = assay: Growth inhibition of human NCI-H322M cells after 48 hrs by SRB assay; summary of the method: as §1
OVCAR-4 = assay: Growth inhibition of human OVCAR4 cells after 48 hrs by SRB assay; conditions: OVCAR-4, 48 h; summary of the method: as §1
MCF7 [3] = assay: Cell cycle arrest in human MCF7 cells assessed as accumulation at G2/M phase at 4 uM after 24 hrs by FACS analysis (reference value: 34.88%)
SNB-75 = assay: Growth inhibition of human SNB75 cells after 48 hrs by SRB assay; conditions: SNB-75, 48 h; summary of the method: as §3
PC-3 [4] = assay: Growth inhibition of human PC3 cells after 48 hrs by SRB assay; conditions: PC-3, 48 h; summary of the method: as §1
MDA-MB-231 = assay: Growth inhibition of human MDA-MB-231 cells after 48 hrs by SRB assay; conditions: MDA-MB-231, 48 h; summary of the method: as §1
MDA-MB-435 = assay: Growth inhibition of human MDA-MB-435 cells after 48 hrs by SRB assay; conditions: MDA-MB-435, 48 h; summary of the method: as §1
K562 = assay: Growth inhibition of human K562 cells after 48 hrs by SRB assay; conditions: K562, 48 h; summary of the method: as §1
DU-145 = assay: Growth inhibition of human DU145 cells after 48 hrs by SRB assay; conditions: DU-145, 48 h; summary of the method: as §1
HCT-15 = assay: Growth inhibition of human HCT15 cells after 48 hrs by SRB assay; conditions: HCT-15, 48 h; summary of the method: as §1
HEp-2 = assay: Cytotoxicity against human Hep2 cells after 48 hrs assessed as inhibition of cell growth at 10 uM after 48 hrs by SRB assay relative to control; conditions: for inhibition of growth at 10 µM: HEp-2, 48 h, read-out: GI; summary of the method: as §2
SF-268 = assay: Growth inhibition of human SF268 cells after 48 hrs by SRB assay; conditions: SF-268, 48 h; summary of the method: as §1
MOLT-4 = assay: Growth inhibition of human MOLT4 cells after 48 hrs by SRB assay; conditions: MOLT-4, 48 h; summary of the method: as §1
Malme-3M = assay: Growth inhibition of human MALME-3M cells after 48 hrs by SRB assay; summary of the method: as §1
T47D = assay: Growth inhibition of human T47D cells after 48 hrs by SRB assay; summary of the method: as §3
SNB-19 = assay: Growth inhibition of human SNB19 cells after 48 hrs by SRB assay; conditions: SNB-19, 48 h; summary of the method: as §3
OVCAR-5 = assay: Growth inhibition of human OVCAR5 cells after 48 hrs by SRB assay; conditions: OVCAR-5, 48 h; summary of the method: as §1
SN12C = assay: Growth inhibition of human SN12C cells after 48 hrs by SRB assay; summary of the method: as §3
UACC-62 = assay: Growth inhibition of human UACC62 cells after 48 hrs by SRB assay; conditions: UACC-62, 48 h; summary of the method: as §3
KM12 = assay: Growth inhibition of human KM12 cells after 48 hrs by SRB assay; conditions: KM12, 48 h; summary of the method: as §1
LOX IMVI = assay: Growth inhibition of human LOXIMVI cells after 48 hrs by SRB assay; summary of the method: as §1
SR = assay: Growth inhibition of human SR cells after 48 hrs by SRB assay; summary of the method: as §3
Hs-578T = assay: Growth inhibition of human Hs578T cells after 48 hrs by SRB assay; summary of the method: as §1
PC-3 [5] = assay: Cytotoxicity against human PC3 cells after 48 hrs assessed as inhibition of cell growth at 10 uM after 48 hrs by SRB assay relative to control; conditions: PC-3, 48 h, read-out: GI; summary of the method: as §2
RXF 393 = assay: Growth inhibition of human RXF393 cells after 48 hrs by SRB assay; conditions: RXF 393, 48 h; summary of the method: as §1
IGROV-1 = assay: Growth inhibition of human IGROV1 cells after 48 hrs by SRB assay; conditions: IGROV-1, 48 h; summary of the method: as §1
CAKI-1 = assay: Growth inhibition of human Caki1 cells after 48 hrs by SRB assay; conditions: CAKI-1, 48 h; summary of the method: as §1
SW-620 = assay: Growth inhibition of human SW620 cells after 48 hrs by SRB assay; conditions: SW-620, 48 h; summary of the method: as §3

## COc1ccc(/C=C\c2cc(OC)c(OC)c(OC)c2)cc1OCC(=O)Nc1nc2ccc(C(F)(F)F)cc2s1
OVCAR-8
  GI50: 3.86 µM
A498
  GI50: 2.81 µM
NCI-H460
  GI50: 3.55 µM
HT-29; HT-29, 48 h
  GI50: 14.9 µM
CCRF-CEM
  GI50: 4.27 µM
786-0; 786-0, 48 h
  GI50: 6.96 µM
COLO 205
  inhibition of growth at 10 µM: 25%
SK-OV-3
  GI50: 3.29 µM
SF-295
  GI50: 3.36 µM
MCF7 [1]
  Activity: 55.82%
A549
  GI50: 4.46 µM
MDA-MB-468
  GI50: 2.16 µM
NCI-H23
  GI50: 3.9 µM
SK-MEL-5
  GI50: 2.84 µM
MCF7 [2]
  Activity: 7.15%
NCI-H322M
  GI50: 5.38 µM
OVCAR-4
  GI50: 4.66 µM
MCF7 [3]
  Activity: 37.02%
SNB-75
  GI50: 1.58 µM
PC-3 [4]
  GI50: 4.32 µM
MDA-MB-231
  GI50: 3.38 µM
MDA-MB-435
  GI50: 1.84 µM
K562
  GI50: 3.3 µM
DU-145
  GI50: 2.51 µM
HCT-15
  GI50: 3.24 µM
HEp-2
  inhibition of growth at 10 µM: 76%
SF-268
  GI50: 3.85 µM
MOLT-4
  GI50: 3.75 µM
Malme-3M
  GI50: inactive
T47D
  GI50: 4.79 µM
SNB-19
  GI50: 5.03 µM
OVCAR-5
  GI50: 5.98 µM
SN12C
  GI50: 4.43 µM
UACC-62
  GI50: 3.9 µM
KM12
  GI50: 3.14 µM
LOX IMVI
  GI50: 4.01 µM
SR
  GI50: 3.35 µM
Hs-578T
  GI50: 4.18 µM
PC-3 [5]
  inhibition of growth at 10 µM: 42%
RXF 393
  GI50: 2.27 µM
IGROV-1
  GI50: 4.48 µM
CAKI-1
  GI50: 3.1 µM
SW-620
  GI50: 4.65 µM

## COc1ccc(/C=C\c2cc(OC)c(OC)c(OC)c2)cc1OCC(=O)Nc1nc2ccccc2s1
OVCAR-8
  GI50: 0.25 µM
A498
  GI50: 0.36 µM
NCI-H460
  GI50: 0.052 µM
HT-29; HT-29, 48 h
  GI50: 3.16 µM
CCRF-CEM
  GI50: 0.078 µM
786-0; 786-0, 48 h
  GI50: 0.1 µM
COLO 205
  inhibition of growth at 10 µM: 60%
SK-OV-3
  GI50: 0.34 µM
SF-295
  GI50: 0.22 µM
MCF7 [1]
  Activity: 25.94%
A549
  GI50: 0.34 µM
MDA-MB-468
  GI50: 0.1 µM
NCI-H23
  GI50: 0.11 µM
SK-MEL-5
  GI50: 0.036 µM
MCF7 [2]
  Activity: 27.48%
OVCAR-4
  GI50: 0.37 µM
MCF7 [3]
  Activity: 46%
SNB-75
  GI50: 0.046 µM
PC-3 [4]
  GI50: 0.18 µM
MDA-MB-231
  GI50: 0.19 µM
MDA-MB-435
  GI50: 0.019 µM
K562
  GI50: 0.042 µM
DU-145
  GI50: 0.1 µM
HCT-15
  GI50: 0.048 µM
HEp-2
  growth inhibition (GI): inactive
SF-268
  GI50: 0.18 µM
MOLT-4
  GI50: 0.34 µM
Malme-3M
  GI50: 1.99 µM
T47D
  GI50: 1 µM
SN12C
  GI50: 0.37 µM
UACC-62
  GI50: 0.063 µM
KM12
  GI50: 0.058 µM
LOX IMVI
  GI50: 0.067 µM
SR
  GI50: 0.037 µM
PC-3 [5]
  inhibition of growth at 10 µM: 44%
RXF 393
  GI50: 0.05 µM
IGROV-1
  GI50: 0.21 µM
CAKI-1
  GI50: 0.41 µM

## COc1ccc(/C=C\c2cc(OC)c(OC)c(OC)c2)cc1OCC(=O)Nc1nc2ccc(OC(F)(F)F)cc2s1
OVCAR-8
  GI50: 5 µM
A498
  GI50: 3.61 µM
NCI-H460
  GI50: 4.11 µM
HT-29
  GI50: inactive
CCRF-CEM
  GI50: 4.12 µM
786-0
  GI50: inactive
COLO 205
  inhibition of growth at 10 µM: 41%
SK-OV-3
  GI50: 8.42 µM
SF-295
  GI50: 3.7 µM
MCF7 [1]
  Activity: 59.04%
A549
  GI50: 6 µM
MDA-MB-468
  GI50: 2.3 µM
NCI-H23
  GI50: 4.39 µM
SK-MEL-5
  GI50: 3.26 µM
MCF7 [2]
  Activity: 7.51%
NCI-H322M
  GI50: inactive
OVCAR-4
  GI50: 5.34 µM
MCF7 [3]
  Activity: 33.45%
SNB-75
  GI50: 1.56 µM
PC-3 [4]
  GI50: 5.12 µM
MDA-MB-231
  GI50: 5.16 µM
MDA-MB-435
  GI50: 1.93 µM
K562
  GI50: 3.43 µM
DU-145
  GI50: 4.11 µM
HCT-15
  GI50: 3.23 µM
HEp-2
  inhibition of growth at 10 µM: 78%
SF-268
  GI50: 6.01 µM
MOLT-4
  GI50: 4.21 µM
T47D
  GI50: 3.95 µM
SNB-19
  GI50: 7.08 µM
OVCAR-5
  GI50: 3.12 µM
SN12C
  GI50: 6.42 µM
UACC-62
  GI50: 5.11 µM
KM12
  GI50: 4.48 µM
LOX IMVI
  GI50: 4.77 µM
SR
  GI50: 3.55 µM
Hs-578T
  GI50: 4.33 µM
PC-3 [5]
  inhibition of growth at 10 µM: 34%
RXF 393
  GI50: 2.65 µM
IGROV-1
  GI50: 5.64 µM
CAKI-1
  GI50: 4.6 µM
SW-620
  GI50: 5.65 µM
